Measurements: ChEMBL document CHEMBL1275561, “In vitro activities of doripenem, a new broad-spectrum carbapenem, against recently collected clinical anaerobic isolates, with emphasis on the Bacteroides fragilis group” (2008)
“And” between values parts separate entries of the source, which are not always exact repeats. Equal values may be shown once.

What was measured:
Assay type in all cases: functional
Bacteroides caccae [1] = experiment: Antimicrobial activity against Bacteroides caccae assessed as resistant isolates by agar dilution method
How it was run: (§1)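 CLSI agar dilution on enriched brucella agar (5% lysed defibrinated sheep blood, 1 μg/ml vitamin K1), plates made on test day. Log-phase inocula adjusted to 0.5 McFarland; about 10^5 CFU/spot by Steers replicator. Incubated anaerobically at 37°C for 48 h. MIC was the lowest concentration giving a marked change in growth versus the drug-free control plate. Resistance rates used CLSI anaerobe breakpoints. Controls were B. fragilis ATCC 25285 and B. thetaiotaomicron ATCC 29741.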

[2] = tested on: Parabacteroides distasonis; experiment: Antimicrobial activity against Bacteroides distasonis assessed as resistant isolates by agar dilution method; how it was run: as §1
Bacteroides fragilis [3] = experiment: Antimicrobial activity against Bacteroides fragilis assessed as resistant isolates by agar dilution method; how it was run: as §1
Bacteroides ovatus [4] = experiment: Antimicrobial activity against Bacteroides ovatus assessed as resistant isolates by agar dilution method; how it was run: as §1
[5] = tested on: Bacteroides thetaiotaomicron; experiment: Antimicrobial activity against Bacteroides thetaiotaomicron assessed as resistant isolates by agar dilution method; how it was run: as §1
Bacteroides uniformis [6] = experiment: Antimicrobial activity against Bacteroides uniformis assessed as resistant isolates by agar dilution method; how it was run: as §1
Phocaeicola vulgatus [7] = experiment: Antimicrobial activity against Bacteroides vulgatus assessed as resistant isolates by agar dilution method; how it was run: as §1
Bacteroides eggerthii [8] = experiment: Antimicrobial activity against Bacteroides eggerthii assessed as resistant isolates by agar dilution method; how it was run: as §1
Parabacteroides merdae [9] = experiment: Antimicrobial activity against Bacteroides merdae assessed as resistant isolates by agar dilution method; how it was run: as §1
Bacteroides nordii [10] = experiment: Antimicrobial activity against Bacteroides nordii assessed as resistant isolates by agar dilution method; how it was run: as §1
Clostridioides difficile [11] = experiment: Antimicrobial activity against Clostridium difficile by agar dilution method in presence of beta-lactamase inhibitor Sulbactam
How it was run: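 MICs by CLSI agar dilution on enriched brucella agar (5% lysed defibrinated sheep blood, 1 μg/ml vitamin K1). Log-phase inoculum at 0.5 McFarland, about 10^5 CFU/spot by replicator. Plates held anaerobically at 37°C for 48 h. Endpoint was the lowest concentration giving a marked change in growth against the control plate. Eubacterium lentum ATCC 43055 was the control.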

[Clostridium] innocuum [12] = Antimicrobial activity against Clostridium innocuum assessed as resistant isolates by agar dilution method; settings: pooled result: one value given for 4 cell lines, strains, targets or settings
Finegoldia magna [13] = experiment: Antimicrobial activity against Finegoldia magna by agar dilution method in presence of beta-lactamase inhibitor Sulbactam
How it was run: (§2)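 Gram-positive anaerobes were tested by CLSI agar dilution on brucella agar enriched with 5% lysed defibrinated sheep blood and 1 μg/ml vitamin K1. Inoculum was log-phase growth at 0.5 McFarland, about 10^5 CFU/spot by replicator. Incubation was anaerobic, 37°C, 48 h. MIC was the lowest concentration with a marked growth change versus the drug-free plate. Eubacterium lentum ATCC 43055 was the control, and tests were repeated if it fell outside the CLSI range.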

Finegoldia magna [14] = experiment: Antimicrobial activity against Finegoldia magna assessed as resistant isolates by agar dilution method
How it was run: (§3)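 Agar dilution following CLSI on brucella agar with 5% lysed defibrinated sheep blood and 1 μg/ml vitamin K1, plates made on test day. Log-phase cells at 0.5 McFarland, about 10^5 CFU/spot by Steers replicator, 48 h anaerobic at 37°C. MIC read as the lowest concentration causing a marked growth change versus control. Resistance counted by CLSI anaerobe breakpoints. Eubacterium lentum ATCC 43055 served as control.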

[15] = tested on: Peptoniphilus asaccharolyticus; experiment: Antimicrobial activity against Peptoniphilus asaccharolyticus assessed as resistant isolates by agar dilution method; settings: pooled result: one value given for 4 cell lines, strains, targets or settings; how it was run: as §3
Cutibacterium acnes [16] = experiment: Antimicrobial activity against Propionibacterium acnes by agar dilution method in presence of beta-lactamase inhibitor Sulbactam
How it was run: (§4)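 Log-phase isolates were adjusted to 0.5 McFarland, and about 10^5 CFU/spot was delivered by Steers replicator. Plates were incubated anaerobically at 37°C for 48 h. MIC was the lowest concentration giving a marked growth change versus the control plate. Eubacterium lentum ATCC 43055 was the QC strain, with repeats when out of range.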

Cutibacterium acnes [17] = experiment: Antimicrobial activity against Propionibacterium acnes assessed as resistant isolates by agar dilution method; how it was run: as §3
Propionibacterium [18] = experiment: Antimicrobial activity against Propionibacterium sp. assessed as resistant isolates by agar dilution method; how it was run: as §3
[19] = tested on: Parabacteroides distasonis; experiment: Antimicrobial activity against Bacteroides distasonis by agar dilution method
How it was run: (§5)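 CLSI agar dilution on enriched brucella agar (5% lysed defibrinated sheep blood, 1 μg/ml vitamin K1), with drug plates made on the test day. Log-phase cells were adjusted to 0.5 McFarland, and about 10^5 CFU/spot was delivered by Steers replicator. Plates were incubated anaerobically at 37°C for 48 h. MIC was the lowest concentration giving a marked growth change versus the control plate. Controls were B. fragilis ATCC 25285 and B. thetaiotaomicron ATCC 29741.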

Bacteroides caccae [20] = experiment: Antimicrobial activity against Bacteroides caccae by agar dilution method; how it was run: as §5
Bacteroides fragilis [21] = experiment: Antimicrobial activity against Bacteroides fragilis by agar dilution method; how it was run: as §5
Bacteroides ovatus [22] = experiment: Antimicrobial activity against Bacteroides ovatus by agar dilution method; how it was run: as §5
[23] = tested on: Bacteroides thetaiotaomicron; experiment: Antimicrobial activity against Bacteroides thetaiotaomicron by agar dilution method; how it was run: as §5
Bacteroides uniformis [24] = experiment: Antimicrobial activity against Bacteroides uniformis by agar dilution method; how it was run: as §5
Phocaeicola vulgatus [25] = experiment: Antimicrobial activity against Bacteroides vulgatus by agar dilution method; how it was run: as §5
Bacteroides eggerthii [26] = experiment: Antimicrobial activity against Bacteroides eggerthii by agar dilution method; how it was run: as §5
Parabacteroides merdae [27] = experiment: Antimicrobial activity against Bacteroides merdae by agar dilution method; how it was run: as §5
Bacteroides nordii [28] = experiment: Antimicrobial activity against Bacteroides nordii by agar dilution method; how it was run: as §5
Clostridioides difficile [29] = experiment: Antimicrobial activity against Clostridium difficile by agar dilution method
Clostridium perfringens = experiment: Antimicrobial activity against Clostridium perfringens by agar dilution method
[Clostridium] innocuum [30] = Antimicrobial activity against Clostridium innocuum by agar dilution method
[31] = tested on: Clostridium paraputrificum; experiment: Antimicrobial activity against Clostridium paraputrificum by agar dilution method
Clostridium subterminale = experiment: Antimicrobial activity against Clostridium subterminale by agar dilution method
Clostridium tertium = experiment: Antimicrobial activity against Clostridium tertium by agar dilution method
Finegoldia magna [32] = experiment: Antimicrobial activity against Finegoldia magna by agar dilution method; how it was run: as §2
[33] = tested on: Peptoniphilus asaccharolyticus; experiment: Antimicrobial activity against Peptoniphilus asaccharolyticus by agar dilution method; how it was run: as §2
Parvimonas micra = experiment: Antimicrobial activity against Micromonas micros by agar dilution method; how it was run: as §2
Anaerococcus prevotii = experiment: Antimicrobial activity against Anaerococcus prevotii by agar dilution method; how it was run: as §2
Peptostreptococcus sp. = experiment: Antimicrobial activity against Peptostreptococcus sp. by agar dilution method; how it was run: as §4
Cutibacterium acnes [34] = experiment: Antimicrobial activity against Propionibacterium acnes by agar dilution method; how it was run: as §4
Propionibacterium [35] = experiment: Antimicrobial activity against Propionibacterium sp. by agar dilution method; how it was run: as §4

CC1(C)S[C@@H]2[C@H](NC(=O)[C@H](N)c3ccccc3)C(=O)N2[C@H]1C(=O)O [AMPICILLIN]
2 µg/mL: MIC (Finegoldia magna [13]) | MIC (Finegoldia magna [13]; Finegoldia magna, read-out: MIC)
6.7%: Activity [2]
0.25 µg/mL and 0.5 µg/mL: MIC (Cutibacterium acnes [16])
4.5%: Activity (Bacteroides fragilis [3])
5.6%: Activity ([Clostridium] innocuum [12])
3.8%: Activity [5]
4 µg/mL: MIC (Clostridioides difficile [11])
11.4%: Activity (Bacteroides ovatus [4])
0%: Activity (Bacteroides caccae [1]) | Activity (Bacteroides uniformis [6]) | Activity (Phocaeicola vulgatus [7]) | Activity (Bacteroides eggerthii [8]) | Activity (Parabacteroides merdae [9]) | Activity (Bacteroides nordii [10]) | Activity (Finegoldia magna [14]) | Activity [15] | Activity (Cutibacterium acnes [17]) | Activity (Propionibacterium [18])
0.25 µg/mL: MIC (Cutibacterium acnes [16]; Cutibacterium acnes, read-out: MIC)

C[C@@H](O)[C@H]1C(=O)N2C(C(=O)O)=C(SCCNC=N)C[C@H]12 [IMIPENEM ANHYDROUS]
1%: Activity (Bacteroides fragilis [3])
0.25 µg/mL: MIC50 [19] | MIC50 (Finegoldia magna [32]) | MIC90 (Finegoldia magna [32]) | MIC90 (Propionibacterium [35])
0%: Activity (Bacteroides caccae [1]) | Activity [2] | Activity (Bacteroides ovatus [4]) | Activity [5] | Activity (Bacteroides uniformis [6]) | Activity (Phocaeicola vulgatus [7]) | Activity (Bacteroides eggerthii [8]) | Activity (Parabacteroides merdae [9]) | Activity (Bacteroides nordii [10]) | Activity (Finegoldia magna [14]) | Activity [15] | Activity (Cutibacterium acnes [17]) | Activity (Propionibacterium [18])
0.125 µg/mL: MIC50 [33] | MIC50 (Parvimonas micra) | MIC50 (Anaerococcus prevotii) | MIC50 (Peptostreptococcus sp.)
1 µg/mL: MIC90 (Bacteroides fragilis [21]) | MIC50 [23] | MIC50 (Bacteroides uniformis [24]) | MIC90 (Bacteroides uniformis [24]) | MIC50 (Phocaeicola vulgatus [25]) | MIC90 (Bacteroides eggerthii [26]) | MIC90 (Parabacteroides merdae [27]) | MIC90 (Bacteroides nordii [28])
2 µg/mL: MIC90 [19] | MIC90 (Bacteroides caccae [20]) | MIC90 (Bacteroides ovatus [22]) | MIC90 [23] | MIC90 (Phocaeicola vulgatus [25]) | MIC (Clostridioides difficile [29]) | MIC50 ([Clostridium] innocuum [30]) | MIC90 ([Clostridium] innocuum [30]) | MIC50 [31] | MIC90 [31] | MIC50 (Clostridium subterminale) | MIC90 (Clostridium subterminale) | MIC50 (Clostridium tertium) | MIC90 (Clostridium tertium)
0.5 µg/mL: MIC50 (Bacteroides caccae [20]) | MIC50 (Bacteroides fragilis [21]) | MIC50 (Bacteroides ovatus [22]) | MIC50 (Bacteroides eggerthii [26]) | MIC50 (Parabacteroides merdae [27]) | MIC50 (Bacteroides nordii [28]) | MIC50 (Clostridium perfringens) | MIC90 (Clostridium perfringens) | MIC90 [33] | MIC90 (Parvimonas micra) | MIC90 (Anaerococcus prevotii) | MIC90 (Peptostreptococcus sp.)
0.06 µg/mL: MIC (Cutibacterium acnes [34]) | MIC50 (Cutibacterium acnes [34]) | MIC90 (Cutibacterium acnes [34]) | MIC (Propionibacterium [35]) | MIC50 (Propionibacterium [35])
16.7%: Activity ([Clostridium] innocuum [12])
